Assay results reported in ChEMBL document CHEMBL1926519, “B-Ring-modified and/or 5-demethylated nobiletin congeners: inhibitory activity against pro-MMP-9 production” (Bioorg Med Chem, 2011).
Blank lines part the entries; values can stand above or below the molecule they belong to. Active and inactive are the calls of the source. No cut-off for these calls is given here.

How the values were obtained:
[1] = Cytotoxicity against human SRA 01/04 cells at 64 uM after 24 hrs by LDH release assay; type: cell-based
Outline: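 SRA01/04 lens epithelial cells seeded at 5,000/well, after 15–18 h washed with serum-free medium and exposed 24 h to test sample, final 64 lmol/L from DMSO stock. LDH in supernatant read at 570 nm. Percent specific release = (S−N)/(P−N)×100, P being 0.2% Tween-20 lysis and N cell- and serum-free medium. Triplicate means.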

Homo sapiens = organism: Homo sapiens; experiment: Inhibition of PMA-stimulated pro MMP9 production in human SRA 01/04 cells at 64 uM after 24 hrs by SDS-PAGE based gelatin zymography assay; type: functional, cell-based
[2] = Inhibition of TNFalpha-stimulated pro MMP9 production in human SRA 01/04 cells after 24 hrs by SDS-PAGE based gelatin zymography assay; type: functional, cell-based
Outline: (§1)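 Confluent SRA01/04 cells (DMEM, 20% heat-inactivated FBS, 37 °C, 5% CO2) treated 24 h with test sample at 0.25, 1, 4, 16, 64 µM plus PMA 10 nM or TNF-a 10 ng/mL. Media run on 10% SDS–PAGE with 0.6 mg/mL gelatin, incubated at 37 °C in Tris–HCl pH 7.5/CaCl2/ZnCl2, Coomassie-stained. Pro-MMP-9 bands quantified densitometrically, giving IC50, triplicate means.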

[3] = Inhibition of PMA-stimulated pro MMP9 production in human SRA 01/04 cells after 24 hrs by SDS-PAGE based gelatin zymography assay; type: functional, cell-based; outline: as §1
[4] = Ratio of IC50 for PMA-stimulated pro MMP9 production in human SRA 01/04 cells to IC50 for TNFalpha-stimulated pro MMP9 production in human SRA 01/04 cells; type: functional

Compound: COc1c(OC)c(OC)c2c(=O)cc(-c3cccc(OCc4ccccc4)c3)oc2c1OC
- Activity [1]: Toxic

Compound: COc1c(OC)c(OC)c2c(=O)cc(-c3ccc(OCc4ccccc4)cc3)oc2c1OC
- Activity [1]: Toxic

Compound: COc1cc(OC)cc(-c2cc(=O)c3c(OC)c(OC)c(OC)c(OC)c3o2)c1
- IC50 [2]: 25.8 µM
- Activity [1]: Non-toxic
- IC50 [3]: 12 µM

Compound: COc1ccc(-c2cc(=O)c3c(OC)c(OC)c(OC)c(OC)c3o2)cc1 [TANGERETIN]
- IC50 [2]: 33.2 µM
- Activity [1]: Non-toxic
- IC50 [3]: 6.8 µM

Compound: COc1c(OC)c(OC)c2c(=O)cc(-c3ccccc3O)oc2c1OC
- Ratio IC50 [4]: 170
- IC50 [2]: 68 µM
- Activity [1]: Non-toxic
- IC50 [3]: 0.4 µM

Compound: COc1ccccc1-c1cc(=O)c2c(OC)c(OC)c(OC)c(OC)c2o1
- IC50 [2]: 24 µM
- Activity [1]: Non-toxic
- IC50 [3]: 13.7 µM

Compound: COc1cccc(-c2cc(=O)c3c(OC)c(OC)c(OC)c(OC)c3o2)c1
- IC50 [2]: 15.5 µM
- Activity [1]: Non-toxic
- IC50 [3]: 5.5 µM

Now from value to molecule, other results behind:

- IC50 [2]: 23.5 µM
- IC50 [3]: 2.5 µM
Compound: COc1c(OC)c(OC)c2c(=O)cc(-c3cccc(O)c3)oc2c1OC
- inhibition (Homo sapiens): inactive
- Activity [1]: Non-toxic

- IC50 [2]: 10.6 µM
- IC50 [3]: 0.7 µM
Compound: COc1cc(-c2cc(=O)c3c(O)c(OC)c(OC)c(OC)c3o2)ccc1O
- Ratio IC50 [4]: 15
- Activity [1]: Non-toxic

- IC50 [2]: 42.4 µM
- IC50 [3]: 3 µM
Compound: COc1ccc(-c2cc(=O)c3c(O)c(OC)c(OC)c(OC)c3o2)cc1OC [5-DEMETHYLNOBILETIN]
- Ratio IC50 [4]: 14
- inhibition (Homo sapiens): inactive
- Activity [1]: Non-toxic

- IC50 [2]: 22.3 µM
- IC50 [3]: 3.5 µM
Compound: COc1c(OC)c(O)c2c(=O)cc(-c3ccc(O)cc3)oc2c1OC [XANTHOMICROL]
- Ratio IC50 [4]: 6
- Activity [1]: Non-toxic

- IC50 [2]: 14.3 µM
- IC50 [3]: 2.6 µM
Compound: COc1c(OC)c(OC)c2c(=O)cc(-c3ccc(O)cc3)oc2c1OC
- Activity [1]: Non-toxic

- IC50 [2]: 24 µM
- IC50 [3]: 8.1 µM
Compound: COc1c(OC)c(OC)c2c(=O)cc(-c3cc(O)cc(O)c3)oc2c1OC
- Activity [1]: Non-toxic

- IC50 [2]: 29.6 µM
- IC50 [3]: 1.5 µM
Compound: COc1ccc(-c2cc(=O)c3c(O)c(OC)c(OC)c(OC)c3o2)cc1O
- inhibition (Homo sapiens): inactive
- Activity [1]: Non-toxic
